Key:
[1] = Plasma oxytocin pharmacokinetics, phase 1 single-dose study; assay type: in vivo, human
Safety and tolerability = assay type: in vivo, human; details: IM 10 IU (17 μg); N = 16
Summary of the method: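 Healthy female volunteers in a single-centre, single-blind, fixed-sequence phase 1 study received a single IM dose of test compound, 10 IU, alongside inhaled dosing sessions. Adverse events and serious adverse events were recorded throughout the study. Spirometry, clinical laboratory tests, vital signs, ECG intervals, physical examination and cardiac telemetry were checked at set post-dose times. Follow-up visit 7–21 days after the last inhaled dose. Data were summarised descriptively.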

[2] = sublingual, male volunteers; ref De Groot et al., 1995; cited from earlier work
[3] = female, human, plasma, im, 10 IU

| Compound | subjects in whom plasma oxytocin remained quantifiable up to 4 h ([1]; IM 10 IU, LLQ 2 pg/mL) | AUC(0–3 h), adjusted geometric mean ([1]; IM 10 IU, plasma, mixed-effect model, PK population) | AUC(0-t) [1, 3] | Cmax [1, 3] | half-life [1, 3] | level at 0.5 h [1, 3] | tmax [1, 3] | tmax ([1]; following IM administration (10 IU), plasma) | AE that led to discontinuation of study drug or withdrawal from the study, number of subjects (Safety and tolerability) | Deaths, number of AEs (Safety and tolerability) | Deaths, number of subjects (Safety and tolerability) | Headache (drug-related), number of AEs (Safety and tolerability) | Led to discontinuation of study drug or withdrawal from the study, number of AEs (Safety and tolerability) | Non-fatal SAEs, number of subjects (Safety and tolerability) | absorption half-life [2] | bioavailability [2] | lag time [2] |
| --- | --- | --- | --- | --- | --- | --- | --- | --- | --- | --- | --- | --- | --- | --- | --- | --- | --- |
| CC[C@H](C)[C@@H]1NC(=O)[C@H](Cc2ccc(O)cc2)NC(=O)[C@@H](N)CSSC[C@@H](C(=O)N2CCC[C@H]2C(=O)N[C@@H](CC(C)C)C(=O)NCC(N)=O)NC(=O)[C@H](CC(N)=O)NC(=O)[C@H](CCC(N)=O)NC1=O [IM oxytocin, oxytocin] | 5/16 | 0.12761 ng·h/mL | 0.12 ng·h/mL | 0.19 ng/mL | 38.4 min | 0.0822 ng/mL | 10.2 min | ~ 10 min | 0 | 0 | 0 | 1 | 0 | 0 | – | – | – |
| oxytocin [sublingual oxytocin] | – | – | – | – | – | – | – | – | – | – | – | – | – | – | long absorption half-life | poor bioavailability | long lag time |
